This is an account of results in ChEMBL document CHEMBL1128176 (J Med Chem, 1995).

The target of assay [1] is Leukotriene B4 receptor (Cavia porcellus). The assay is described as follows: Binding affinity towards Leukotriene B4 receptor guinea pig lung membrane using [3H]LTB4 as radioligand.
Assay [2] deals with T1, Leukotriene B4 receptor (Homo sapiens, UniProt Q9NPC1+Q15722). The assay is described as follows: Binding affinity towards human LTB4 receptor measured as inhibition of binding of [3H]LTB4 to isolated human neutrophils.
Assay [3] concerns the target T1, Leukotriene B4 receptor. The assay is described as follows: Inhibition of LTB4 induced expression of human neutrophil integrin CD11b/CD18. The format is functional. A digest of the protocol:
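Human neutrophils stimulated with LTB4; test agents, mostly as sodium salts, dissolved in dilute sodium bicarbonate vehicle. Integrin CD11b/CD18 surface expression read by flow cytometry. IC50 derived from inhibition of LTB4-induced up-regulation. Where SEM is given, the value is the mean of at least four determinations.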

The structures appear in SMILES notation.

On to `CCc1cc(-c2ccccc2)c(O)cc1OCCCOc1ccc2c(=O)c3ccccc3oc2c1CCC(=O)O`, for which the Ki in assay [1] is 12 nM; in assay [2], 22 nM.

In the case of `CCc1cc(-c2ccc(F)cc2)c(O)cc1OCCCOc1ccc2c(=O)c3ccccc3oc2c1CCC(=O)O`, the inhibition constant Ki in assay [1] is recorded as 4 nM; in assay [2] it was 36 nM.

`CCCc1c(OCCCCCOc2cc(O)c(-c3ccc(F)cc3)cc2CC)cccc1Oc1ccccc1C(=O)O`: the values for the inhibitory constant (Ki) in assay [1] and in assay [2] were 6.8 nM and 150 nM, respectively. For the same molecule, the half-maximal inhibitory concentration (IC50) in assay [3] was determined as 9.5 nM.

The molecule `CCc1cc(-c2ccc(F)cc2)c(O)cc1OCCCOc1cccc(OCCCCC(=O)O)c1CCC(=O)O` showed an IC50 in assay [3] of 13 nM. This molecule returned a Ki in assay [2] of 2.3 nM.

Take `CCCCc1c(OCCCOc2cc(O)c(-c3ccc(F)cc3)cc2CC)cccc1Oc1ccccc1C(=O)O`: the figures for the inhibition constant (Ki) in assay [1] and in assay [2] were 16 nM and 34 nM, respectively. Moreover, the IC50 in assay [3] is recorded as 14 nM.

Turning to `CCCc1c(OCCCCOc2cc(O)c(-c3ccc(F)cc3)cc2CC)cccc1Oc1ccccc1C(=O)O`, the Ki in assay [1] worked out at 19 nM; in assay [2] it was 39 nM. For the same molecule, the IC50 in assay [3] was found to be 5.1 nM.

In assay [2], `CCCc1cc(CC)c(OCCCCCC(C)(C)c2nn[nH]n2)cc1O` displayed a Ki of 9.3 nM.

As for `CCc1cc(-c2ccc(F)cc2)c(O)cc1OCCCOc1ccccc1CCc1nnn[nH]1`, the Ki in assay [1] and in assay [2] was 15 nM in each case.

`CCCc1c(OCCCOc2cc(O)c(-c3ccc(F)cc3)cc2CC)ccc2c1OC(C(=O)O)CC2` (stereo not drawn): the Ki in assay [1] was 4.4 nM; in assay [2] it was 3.8 nM. This molecule also returned an IC50 in assay [3] of 17 nM.

For the molecule `CCc1cc(-c2ccc(F)cc2)c(O)cc1OCCCOc1cccc(Oc2ccccc2C(=O)O)c1CC(C)C`, the Ki was found to be 14 nM in assay [1] and 36 nM in assay [2]. Moreover, the IC50 in assay [3] came out at 8.5 nM.

Regarding `CCc1cc(-c2ccc(F)cc2)c(O)cc1OCCCOc1cccc(Oc2ccccc2C(=O)O)c1Cc1ccccc1`, the inhibitory constant (Ki) in assay [1] is reported as 55 nM; in assay [2], 390 nM. This molecule yielded an IC50 in assay [3] of 220 nM.

With `CCCc1c(OCCCOc2cc(O)c(-c3ccccc3)cc2CC)cccc1Oc1ccccc1C(=O)O`, the Ki in assay [1] was found to be 16 nM; in assay [2], 19 nM. The molecule further gave an IC50 in assay [3] of 11 nM.

As to `CCCc1c(OCCCOc2cc(O)c(-c3ccc(F)cc3)cc2CC)cccc1Oc1cccc(F)c1C(=O)O`, the Ki in assay [1] is 9.5 nM; in assay [2] it was 4.4 nM. In addition, the IC50 in assay [3] was 2.5 nM.

`CCCc1c(OCCCOc2cc(O)c(-c3ccc(F)cc3)cc2CC)cccc1C(=O)c1ccccc1C(=O)O`: the inhibitory constant (Ki) in assay [1] is given as 11 nM; in assay [2], 35 nM. Also, the IC50 in assay [3] came out at 13 nM.

For `CCc1cc(-c2ccc(F)cc2)c(O)cc1OCCCOc1cccc(OCCCCC(=O)N(C)C)c1CCC(=O)O`, the IC50 in assay [3] was found to be 7.8 nM. Besides, the Ki in assay [2] was determined as 3.1 nM.

With `CCCc1c(OCCCOc2cc(O)c(-c3ccc(F)cc3)cc2CC)cccc1Sc1ccccc1C(=O)O`, the Ki in assay [1] was 11 nM; in assay [2], 350 nM. For the same molecule, in assay [3], the IC50 turned out to be 7.4 nM.

As to `CCCc1c(OCCCOc2cc(O)c(-c3ccc(F)cc3)cc2CC)cccc1[S+]([O-])c1ccccc1C(=O)O` (stereo not drawn), the figures for the Ki in assay [1] and in assay [2] were 1.4 nM and 14 nM, respectively. The molecule also showed a concentration for half-maximal inhibition (IC50) in assay [3] of 95 nM.

As for `CCc1cc(-c2ccc(F)cc2)c(O)cc1OCCCOc1cccc(OC)c1CCC(=O)O`, the Ki in assay [1] was 6.4 nM; in assay [2], 8.3 nM. This molecule also registered a concentration for half-maximal inhibition (IC50) in assay [3] of 64 nM.

As for `CCc1cc(-c2ccc(F)cc2)c(O)cc1OCCCOc1ccccc1CCC(=O)O`, the Ki in assay [1] came out at 3.8 nM; in assay [2], 8 nM. Moreover, the IC50 in assay [3] came out at 31 nM.

The molecule `CCc1cc(-c2ccc(N(C)C)cc2)c(O)cc1OCCCCCC(C)(C)c1nn[nH]n1` gave a Ki in assay [2] of 16 nM.

On to `CCc1cc(-c2cccc(C(F)(F)F)c2)c(O)cc1OCCCCCC(C)(C)c1nn[nH]n1`, for which the inhibitory constant (Ki) in assay [2] worked out at 33 nM.

Regarding `CCc1cc(-c2ccc(F)cc2)c(O)cc1OCCCOc1ccc2c(=O)c3cc(C(=O)O)ccc3oc2c1CCC(=O)O`, the Ki in assay [1] is 0.04 nM; in assay [2], 0.47 nM.

`CCc1cc(-c2ccccn2)c(O)cc1OCCCCCC(C)(C)c1nn[nH]n1` yielded a Ki in assay [2] of 453 nM.

Take `CCc1cc(-c2ccc(F)cc2)c(O)cc1OCCCOc1cccc(OCCCCc2nnn[nH]2)c1CCC(=O)O`: in assay [2], the inhibitory constant (Ki) came to 2.3 nM.

In the case of `CCc1cc(-c2ccccc2)c(O)cc1OCCCOc1ccc2c(=O)c3cc(C(=O)O)ccc3oc2c1CCC(=O)O`, the values for the Ki in assay [1] and in assay [2] were 0.11 nM and 0.51 nM, respectively.

As to `CCCc1c(OCCCOc2cc(O)c(-c3ccc(F)cc3)cc2CC)cccc1Oc1ccccc1CC(=O)O`, the Ki in assay [1] was found to be 8.4 nM; in assay [2] it was 210 nM. The molecule also had an IC50 in assay [3] of 7.8 nM.

Turning to `CCCc1c(OCCCOc2cc(O)c(-c3ccccc3)cc2CC)ccc2c1OC(C(=O)O)CC2` (stereo not drawn), the figures for the inhibition constant Ki in assay [1] and in assay [2] were 2.8 nM and 3.3 nM, respectively. The molecule also came in with an IC50 in assay [3] of 110 nM.

On to `CCCc1c(OCCCOc2cc(O)c(-c3ccc(F)cc3)cc2CC)cccc1Oc1cc(F)ccc1C(=O)O`, for which the values for the Ki in assay [1] and in assay [2] were 19 nM and 48 nM, respectively. Moreover, the IC50 in assay [3] came out at 2.7 nM.

Take `CCCc1c(OCCCOc2cc(O)c(-c3ccccc3)cc2CC)cccc1Oc1cccc(F)c1C(=O)O`: the Ki in assay [1] was found to be 14 nM; in assay [2], 10 nM. This molecule also gave an IC50 in assay [3] of 3.2 nM.

For the molecule `CCCc1c(OCCCOc2cc(O)c(-c3ccc(F)cc3)cc2CC)cccc1Oc1ccccc1C(=O)O` [ETALOCIB], the Ki in assay [1] was determined as 6.6 nM; in assay [2], 17 nM. The IC50 in assay [3] is 3.3 nM.
